# Laboratory results: ChEMBL document CHEMBL1133723, “Developing a dynamic pharmacophore model for HIV-1 integrase” (J Med Chem, 2000)
# *1 amine or outer side, *2 acyl side, *3 side chain or, on linkers, in order; H or OH if unused. Where a SMILES comes first, the peptide text is derived from it. Bridges are numbered along the chain shown (N, C = ends). [ ]: non-standard residue; d: D form. The star is where a group is joined. X1 = NC1=N[C@@H]([C@H](N[*:1])C(=O)[*:2])C[C@H](O)N1; ΔAla(Z-3-ureido) = NC(=O)N/C=C(\N)C(=O)O; pNA = O=[N+]([O-])c1ccc(N*)cc1; AMC = Cc1cc(=O)oc2cc(N*)ccc12; β3hOrn = NCCC[C@H](N)CC(=O)*; Dap = NC[C@H](N)C(=O)O; Boc = CC(C)(C)OC(=O)*; Bn = c1ccc(C*)cc1
# Key:
# [1] = target: Human immunodeficiency virus type 1 integrase (Human immunodeficiency virus 1) (UniProt Q7ZJM1); assay: Inhibition against HIV-1 integrase at 25 uM
# Method in brief: (§1)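 Integration reaction with HIV-1 integrase, run as in an earlier published method except for the detection step. The integration product was detected with digoxygenin-labelled oligonucleotides and an anti-digoxygenin antibody conjugated to horseradish peroxidase. Compounds were tested at 1 mM, 200 µM and 25 µM.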
# [2] = target: Human immunodeficiency virus type 1 integrase (Human immunodeficiency virus 1) (UniProt Q7ZJM1); details: at 1 mM
# [3] = target: Human immunodeficiency virus type 1 integrase (Human immunodeficiency virus 1) (UniProt Q7ZJM1); details: at 200 µM
# [4] = target: T1, Human immunodeficiency virus type 1 integrase (Human immunodeficiency virus 1, UniProt Q7ZJM1)
# [5] = target: T1, Human immunodeficiency virus type 1 integrase; remark: listed apart in the source
# [6] = target: Human immunodeficiency virus type 1 integrase (Human immunodeficiency virus 1) (UniProt Q7ZJM1); assay: Inhibitory activity against HIV-1 integrase at 1 mM; method in brief: as §1
# [7] = target: Human immunodeficiency virus type 1 integrase (Human immunodeficiency virus 1) (UniProt Q7ZJM1); assay: Inhibitory activity against HIV-1 integrase at 200 uM; method in brief: as §1
# [8] = target: Human immunodeficiency virus type 1 integrase (Human immunodeficiency virus 1) (UniProt Q7ZJM1); assay: Inhibitory activity against HIV-1 integrase at 25 uM; method in brief: as §1
Structure (SMILES),inhibition [2] [%],inhibition [3] [%],IC50 [4] [nM],IC50 [5] [nM],other results
NC(=O)c1ccccc1NC(=O)Nc1cc(NC(=O)Nc2ccccc2C(N)=O)c(Br)cc1Br,> 50,> 50,,,inhibition [1]: < 50%
N/N=C(\S)Nc1ccc(N/C(S)=N/N)cc1,> 50,< 50,,,inhibition [1]: < 50%
NC(N)=Nc1nc(CSCC/C(N)=N/S(N)(=O)=O)cs1,< 50,< 50,,,
N#C/C(=C\c1ccc(O)c(O)c1)C(=O)NCCCNC(=O)/C(C#N)=C/c1ccc(O)c(O)c1,,,10000,3000,
O=C(NC(CO)(CO)CO)C(=O)NC(CO)(CO)CO,,,,,inhibition [6]: < 50%; inhibition [7]: < 50%
CCC1C/C(=N\NC(N)=O)C(NNC(N)=O)C(C)C1 (centres undefined),< 50,< 50,,,
O=P(O)(O)O[C@@H]1O[C@H](CO)[C@@H](O)[C@H](O)[C@H]1O,,,,,inhibition [6]: < 50%; inhibition [7]: < 50%
OC[C@@H](O)[C@@H](O)[C@H](O)c1cnc([C@@H](O)[C@H](O)[C@H](O)CO)cn1,,,,,inhibition [6]: < 50%; inhibition [7]: < 50%
O=C(NCCCCCCNC(=O)NNc1ccccc1)NNc1ccccc1,< 50,< 50,,,
NNC(=O)C(O)C(O)C(O)C(O)CO (centres undefined),> 50,< 50,,,inhibition [1]: < 50%
COC1/C=C/OC2(C)Oc3c(C)c(O)c4c(O)c(c(C=NN5C(C)CN(Cc6ccc([N+](=O)[O-])cc6)CC5C)c(O)c4c3C2=O)NC(=O)/C(C)=C\C=C\C(C)C(O)C(C)C(O)C(C)C(OC(C)=O)C1C (centres undefined),,,20600,19700,
C[C@@H]1O[C@@H](OC2C[C@](O)(C(=O)CO)Cc3c(O)c4c(c(O)c32)C(=O)c2c(O)cccc2C4=O)C[C@H](N)[C@@H]1O (some centres undefined),,,2300,4100,
O=C(/C=C\c1ccc(O)c(O)c1)OC1CC(OC(=O)/C=C\c2ccc(O)c(O)c2)(C(=O)O)CC(O)C1O (centres undefined),,,680,1080,
CC(C)(C)OC(=O)N[C@@H](COCc1ccccc1)C(=O)NCC(=O)N[C@@H](CCCN=C(N)N)C(=O)Nc1ccc([N+](=O)[O-])cc1 (Boc-Ser(Bn)-Gly-Arg-pNA),> 50,< 50,,,inhibition [1]: < 50%
O=C1c2c(O)ccc(O)c2C(=O)c2c(NCCNCCO)ccc(NCCNCCO)c21 [MITOXANTRONE],,,3800,8000,
O=C(CCc1ccc(O)c(O)c1)c1ccc(O)c(O)c1O,,,1700,1000,
Nc1nc(=O)c2c([nH]1)NCC(CNc1ccc(C(=O)N[C@@H](CCC(=O)O)C(=O)O)cc1)=N2,,,,,inhibition [8]: < 50%; inhibition [6]: > 50%; inhibition [7]: > 50%
CC(=O)NC1=C(O)C[C@@](O)(C(=O)O)O[C@H]1[C@@H](O)[C@H](O)CO,,,,,inhibition [6]: < 50%; inhibition [7]: < 50%
O=c1oc2c(O)c(O)cc3c(=O)oc4c(O)c(O)cc1c4c23 [ELLAGIC ACID],,,5100,,
O=C(/C=C\c1ccc(O)c(O)c1)OC1CC(O)(C(=O)O)CC(OC(=O)/C=C\c2ccc(O)c(O)c2)C1O (centres undefined),,,640,660,

Structure (SMILES),inhibition [2] [%],inhibition [3] [%],IC50 [4] [nM],IC50 [5] [nM],other results
Cc1cc(O)c2c(=O)c3c(O)cc(O)c4c5c(O)cc(O)c6c(=O)c7c(O)cc(C)c8c1c2c(c34)c(c78)c65 [HYPERICIN],,,10000,,
O=C(O[C@@H]1Cc2c(O)cc(O)cc2O[C@@H]1c1cc(O)c(O)c(O)c1)c1cc(O)c(O)c(O)c1,> 50,> 50,,,inhibition [1]: > 50%
O=P(O)(O)O[C@H]1O[C@H](CO)[C@@H](O)[C@H](O)[C@@H]1O,,,,,inhibition [6]: < 50%; inhibition [7]: < 50%
O=C(/C=C/c1ccc(O)c(O)c1)O[C@H]1[C@H](O)C[C@](O)(C(=O)O)C[C@H]1OC(=O)/C=C/c1ccc(O)c(O)c1 (stereo in doubt; form 1),,,790,540,
O=C[C@H](O)[C@@H](O)C(O[C@@H]1O[C@H](CO)[C@H](O)[C@H](O)[C@H]1O)[C@H](O)CO (some centres undefined),< 50,< 50,,,
N[C@H]1[C@@H](OP(=O)(O)O)O[C@H](CO)[C@H](O)[C@@H]1O,,,,,inhibition [6]: < 50%; inhibition [7]: < 50%
CC(C)C[C@@H](C=O)NC(=O)N[C@H](C(=O)N[C@@H](CCC(N)=O)C(=O)N[C@@H](C)C=O)[C@@H]1CCN=C(N)N1,< 50,< 50,,,
COc1cccc2c1C(=O)c1c(O)c3c(c(O)c1C2=O)C[C@@](O)(C(=O)CO)C[C@@H]3O[C@H]1C[C@H](N)[C@H](O)[C@H](C)O1 [DOXORUBICIN],,,900,2400,
CCCCCCCCCCCCC/C=C/C(O)C(N)CO[C@@H]1O[C@H](CO)[C@H](O)[C@H](O)[C@H]1O (some centres undefined),> 50,< 50,,,inhibition [1]: < 50%
COC(=O)C1(O)C[C@H](O)[C@@H](NC(C)=O)[C@H]([C@H](O)[C@H](O)CO)O1 (some centres undefined),,,,,inhibition [6]: < 50%; inhibition [7]: < 50%
O=C(/C=C\c1ccc(O)c(O)c1)OC1C(O)CC(OC(=O)/C=C\c2ccc(O)c(O)c2)(C(=O)O)CC1O (centres undefined),,,9500,7800,
CN[C@@H]1[C@H](O[C@H]2[C@H](O[C@H]3[C@H](O)[C@@H](O)[C@H](N=C(N)N)[C@@H](O)[C@@H]3N=C(N)N)O[C@@H](C)[C@]2(O)C=O)O[C@@H](CO)[C@H](O)[C@H]1O,< 50,< 50,,,
O=c1c(O)c(-c2ccc(O)c(O)c2)oc2cc(O)c(O)c(O)c12 [QUERCETAGETIN],,,1300,600,
Cc1cccc2c1C(O)=C1C(=O)C3C(O)=C(C(=O)NCN4CCN(C(=N)N=C(N)N)CC4)C(=O)[C@@H](N(C)C)[C@@H]3C[C@@H]1C2(C)O (some centres undefined),,,900,300,
C[Si](C)(C)C,,,17000,5000,
Cc1cccc2c1C(O)=C1C(=O)C3C(O)=C(C(=O)NCNC(CO)(CO)CO)C(=O)[C@@H](N(C)C)[C@@H]3C[C@@H]1C2(C)O (some centres undefined),,,1100,500,
N=C(N)NCCCCNCCCNC(=N)N,,,,,inhibition [6]: < 50%; inhibition [7]: < 50%
N=C(NCCCCCCNC(=N)NC(=N)Nc1ccc(Cl)cc1)NC(=N)Nc1ccc(Cl)cc1,,,,,inhibition [8]: < 50%; inhibition [6]: > 50%; inhibition [7]: < 50%
"N=C(N)NCCCC(NC(N)=O)C(=O)O (single isomer, unassigned)",< 50,< 50,,,
Cc1cccc2c1C(O)=C1C(=O)C3C(O)=C(C(=O)NNC4(C(=O)O)CCCC4)C(=O)[C@@H](N(C)C)[C@@H]3C[C@@H]1C2(C)O (some centres undefined),,,1200,3600,

Structure (SMILES),inhibition [2] [%],inhibition [3] [%],IC50 [4] [nM],IC50 [5] [nM],other results
OC[C@H]1O[C@H](OC[C@H]2OC(O)[C@H](O)[C@@H](O)[C@@H]2O)[C@H](O)[C@@H](O)[C@@H]1O (some centres undefined),,,,,inhibition [6]: < 50%; inhibition [7]: < 50%
O=C1c2ccc(O)c(O)c2C(=O)c2c(O)ccc(O)c21 [QUINALIZARIN],,,4000,1000,
OC[C@H]1O[C@@H](SC2O[C@H](CO)[C@H](O)[C@H](O)[C@H]2O)[C@H](O)[C@@H](O)[C@H]1O (some centres undefined),< 50,< 50,,,
OCC(CO)(CO)NCCCNC(CO)(CO)CO,,,,,inhibition [6]: < 50%; inhibition [7]: < 50%
Cc1[nH]n(-c2cccc(NC(=O)Nc3cccc(-n4[nH]c(C)c(/N=N/c5c(O)cc(S(=O)(=O)O)c6cc([N+](=O)[O-])ccc56)c4=O)c3)c2)c(=O)c1/N=N/c1c(O)cc(S(=O)(=O)O)c2cc([N+](=O)[O-])ccc12,> 50,> 50,,,inhibition [1]: > 50%
O=C(CNC(=O)NCc1ccoc1)NNC(=O)Nc1cccc(Cl)c1,< 50,< 50,,,
OC[C@@H](O)[C@@H](O[C@H]1O[C@H](CO)[C@@H](O)[C@H](O)[C@H]1O)[C@H](O)[C@@H](O)CO,,,,,inhibition [6]: < 50%; inhibition [7]: < 50%
O=c1c(O)cccc2cc(O)c(O)c(O)c12 [PURPUROGALLIN],,,2100,,
NCCC[C@H](N)CC(=O)N[C@H]1CNC(=O)[C@H]([C@H]2C[C@H](O)NC(N)=N2)NC(=O)/C(=C/NC(N)=O)NC(=O)[C@H](CO)NC(=O)[C@H](CO)NC1=O (β3hOrn-[Dap]SS[ΔAla(Z-3-ureido)][X1]; lactam 1-C),< 50,< 50,,,
CN[C@@H]1[C@H](OC2[C@@H](OC3[C@@H](N=C(N)N)[C@H](O)[C@@H](N=C(N)N)[C@H](O)[C@H]3O)O[C@@H](C)[C@]2(O)CO)O[C@@H](CO)[C@H](O)[C@H]1O (some centres undefined),,,,,inhibition [6]: < 50%; inhibition [7]: < 50%
CCCNC(=O)NNC(=O)c1ccccc1NC(=O)NCCC,< 50,< 50,,,
OCCNCCNC(O)C(O)CO (centres undefined),< 50,< 50,,,
O=C(CC(O)CCc1ccc(O)c(O)c1)O[C@H]1Cc2cc(O)c(O)cc2O[C@H]1c1ccc(O)c(O)c1 (some centres undefined),,,1400,1000,
CCNC(=O)[C@H](CCCCN(N)N)NC(=O)CNC(=O)[C@H](CC(C)C)NC(=O)[C@@H](NC(=O)[C@H](O)[C@@H](O)[C@H](O)[C@H](O)CO)C(C)C,< 50,< 50,,,
O=C(NCNC(=O)NC1C(=O)NC(=O)N1CO)NC1C(=O)NC(=O)N1CO (centres undefined),> 50,< 50,,,inhibition [1]: < 50%
NC[C@@H](O)c1ccc(OC(=O)[C@H](O)[C@@H](O)C(=O)O)c(OC(=O)[C@H](O)[C@@H](O)C(=O)O)c1,> 50,< 50,,,inhibition [1]: < 50%
O=C(/C=C/c1ccc(O)c(O)c1)O[C@H]1[C@H](O)C[C@](O)(C(=O)O)C[C@H]1OC(=O)/C=C/c1ccc(O)c(O)c1 (stereo in doubt; form 2),,,250,460,
Cc1cc(=O)oc2cc(NC(=O)[C@H](CCCN=C(N)N)NC(=O)CN)ccc12 (H-Gly-Arg-{AMC}),< 50,< 50,,,
